Experimental data reported in ChEMBL document CHEMBL3817747 (J Med Chem, 2016).

experiment: Cytotoxicity against MDCK cells after 48 hrs by CellTiter 96 AQueous Non-Radioactive cell proliferation assay; type: cell-based, Canis lupus familiaris; conditions: dog
Method in brief: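 MDCK cells (1 × 10^5 cells/mL) exposed to inhibitor without virus, same steps as the antiviral assay: 48 h at 37 °C, 5% CO2, viability by MTS-type reagent, absorbance at 490 nm. CC50 is the 50% cytotoxic concentration. Highest concentration tested was 100 μM.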

Structure (SMILES)	CC50 at 48 h
CCC(CC)[C@H](NC(C)=O)[C@@H]1C[C@@H](P(=O)(O)O)C[C@H]1NC(=N)N	> 100 µM
CCOP(=O)(O)[C@@H]1C[C@@H]([C@@H](NC(C)=O)C(CC)CC)[C@H](NC(=N)N)C1	> 100 µM
CCC(CC)[C@H](NC(C)=O)[C@@H]1C=C(P(=O)(O)O)C[C@H]1NC(=N)N	> 100 µM
CCCCCCOP(=O)(O)[C@@H]1C[C@@H]([C@@H](NC(C)=O)C(CC)CC)[C@H](NC(=N)N)C1	> 100 µM
CCCCCCOP(=O)(O)C1=C[C@@H]([C@@H](NC(C)=O)C(CC)CC)[C@H](NC(=N)N)C1	> 100 µM
CCOP(=O)(O)[C@H]1C[C@@H](NC(=N)N)[C@H]([C@@H](NC(C)=O)C(CC)CC)[C@@H]1O	> 100 µM
CCCCCCOP(=O)(O)[C@H]1C[C@@H](NC(=N)N)[C@H]([C@@H](NC(C)=O)C(CC)CC)[C@@H]1O	> 100 µM
CCC(CC)[C@H](NC(C)=O)[C@@H]1[C@H](O)[C@@H](P(=O)(O)O)C[C@H]1NC(=N)N	> 100 µM
CCOP(=O)(O)C1=C[C@@H]([C@@H](NC(C)=O)C(CC)CC)[C@H](NC(=N)N)C1	> 100 µM
CCC(CC)O[C@@H]1C=C(C(=O)O)C[C@H](N)[C@H]1NC(C)=O [OSELTAMIVIR CARBOXYLATE]	> 100 µM
CCC(CC)[C@H](NC(C)=O)[C@@H]1[C@H](O)[C@@H](C(=O)O)C[C@H]1NC(=N)N [PERAMIVIR ANHYDROUS]	> 100 µM
CC(=O)N[C@H]1[C@H]([C@H](O)[C@H](O)CO)OC(C(=O)O)=C[C@@H]1NC(=N)N [ZANAMIVIR]	> 100 µM

experiment: Prodrug conversion in rabbit serum assessed as formation of (3R,4R)-[3-((S)-1-Acetamido-2-ethylbutyl)-4-guanidinocyclopent-1-en-1-yl]phosphonic acid at 1 mM at 37 degC after 24 to 96 hrs by HPLC/ESI-HRMS analysis; type: ADME, Oryctolagus cuniculus; conditions: 1000 µM

Structure (SMILES)	Drug metabolism
CCOP(=O)(O)C1=C[C@@H]([C@@H](NC(C)=O)C(CC)CC)[C@H](NC(=N)N)C1	metabolite_notdetected
